“And” between values parts separate entries of the source, which are not always exact repeats. Identical values can stand only once.
Columns and labels:
U2OS = test: Multiplex assay against U2OS; assay type: toxicity, cell-based; details: human, number of replicates 2
Outline: (§1)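 Tubulin, mitochondrial-mass and membrane-permeability phenotypes are per cents of healthy-nucleus cells. Cells were gated by CellPathfinder machine learning into Hoechst high-intensity objects or normal cells, normal cells into healthy, pyknosed or fragmented nuclei, and pyknosed cells into mitotic or apoptotic. Before that, live cells stained at seeding with Hoechst33342, BioTracker Green Microtubule Cytoskeleton Dye, MitoTracker Red and Annexin V Alexa Fluor 680 were imaged on a CQ1 microscope at 37°C and 5% CO2 after compound addition.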

HEK-293T = test: Multiplex assay against HEK293T; assay type: toxicity, cell-based; details: human, number of replicates 2; outline: as §1
[1] = 12 h, 1 µM, compound concentration 1 uM
[2] = 12 h, 10 µM, compound concentration 10 uM
[3] = 24 h, 1 µM, compound concentration 1 uM
[4] = 24 h, 10 µM, compound concentration 10 uM
[5] = 48 h, 1 µM, compound concentration 1 uM
[6] = 48 h, 10 µM, compound concentration 10 uM

For `O=C(Nc1ccc(Cl)c(-c2ccccn2)c1)c1cccc(COc2ccc(Br)cc2CNCCO)c1.O=CO`, the “Population Apoptotic (%)” value (U2OS; [1]) was 71% and 88%, the “Population Fragmented Nuclei (%)” value (U2OS; [1]) was 11% and 3% and the “Population Healthy Nuclei (%)” value (U2OS; [1]) was 62% and 75%. The “Population Hoechst High Intensity Objects (%)” value (U2OS; [1]) was 0%, the “Population Membrane Permeable-Phenotype (%)” value (U2OS; [1]) was 47% and 48% and the “Population Mitochondria Different-Phenotype (%)” value (U2OS; [1]) was 23% and 66%. The “Population Mitotic Cells (%)” value (U2OS; [1]) was 28% and 11%, the “Population Normal (%)” value (U2OS; [1]) was 100% and the “Population Pyknosed Nuclei (%)” value (U2OS; [1]) was 25% and 20%. For the same molecule, the “Population Tubulin-Different-Phenotype (%)” value (U2OS; [1]) was 82% and 87%, the “Population Apoptotic (%)” value (U2OS; [2]) was 75% and 64% and the “Population Healthy Nuclei (%)” value (U2OS; [2]) was 44% and 72%. The “Population Hoechst High Intensity Objects (%)” value (U2OS; [2]) was 0%, the “Population Membrane Permeable-Phenotype (%)” value (U2OS; [2]) was 62% and 32% and the “Population Mitochondria Different-Phenotype (%)” value (U2OS; [2]) was 62% and 57%. The “Population Mitotic Cells (%)” value (U2OS; [2]) was 25% and 36%, the “Population Normal (%)” value (U2OS; [2]) was 100% and the “Population Pyknosed Nuclei (%)” value (U2OS; [2]) was 11% and 16%. For the same molecule, the “Population Tubulin-Different-Phenotype (%)” value (U2OS; [2]) was 100% and 93%, the “Population Apoptotic (%)” value (U2OS; [3]) was 69% and 82% and the “Population Healthy Nuclei (%)” value (U2OS; [3]) was 48% and 76%. The “Population Hoechst High Intensity Objects (%)” value (U2OS; [3]) was 0%, the “Population Membrane Permeable-Phenotype (%)” value (U2OS; [3]) was 31% and 45% and the “Population Mitochondria Different-Phenotype (%)” value (U2OS; [3]) was 57% and 69%. The “Population Mitotic Cells (%)” value (U2OS; [3]) was 30% and 17%, the “Population Normal (%)” value (U2OS; [3]) was 100% and 99% and the “Population Pyknosed Nuclei (%)” value (U2OS; [3]) was 33% and 20%. For the same molecule, the “Population Tubulin-Different-Phenotype (%)” value (U2OS; [3]) was 100% and 84%, the “Population Apoptotic (%)” value (U2OS; [4]) was 100% and 71% and the “Population Healthy Nuclei (%)” value (U2OS; [4]) was 51% and 63%. For the same molecule, the “Population Hoechst High Intensity Objects (%)” value (U2OS; [4]) was 0%, the “Population Membrane Permeable-Phenotype (%)” value (U2OS; [4]) was 82% and 75% and the “Population Mitochondria Different-Phenotype (%)” value (U2OS; [4]) was 82% and 72%. The “Population Normal (%)” value (U2OS; [4]) was 100%, the “Population Pyknosed Nuclei (%)” value (U2OS; [4]) was 15% and 28% and the “Population Tubulin-Different-Phenotype (%)” value (U2OS; [4]) was 100% and 98%. For the same molecule, the “Population Apoptotic (%)” value (U2OS; [5]) was 69% and 89%, the “Population Healthy Nuclei (%)” value (U2OS; [5]) was 52% and 66% and the “Population Hoechst High Intensity Objects (%)” value (U2OS; [5]) was 2% and 0%. The “Population Membrane Permeable-Phenotype (%)” value (U2OS; [5]) was 40% and 46%, the “Population Mitochondria Different-Phenotype (%)” value (U2OS; [5]) was 52% and 59% and the “Population Mitotic Cells (%)” value (U2OS; [5]) was 30% and 10%. The “Population Normal (%)” value (U2OS; [5]) was 97% and 100%, the “Population Pyknosed Nuclei (%)” value (U2OS; [5]) was 27% and 30% and the “Population Tubulin-Different-Phenotype (%)” value (U2OS; [5]) was 92% and 65%. For the same molecule, the “Population Apoptotic (%)” value (U2OS; [6]) was 94% and 90%, the “Population Healthy Nuclei (%)” value (U2OS; [6]) was 15% and 28% and the “Population Hoechst High Intensity Objects (%)” value (U2OS; [6]) was 2% and 1%. For the same molecule, the “Population Membrane Permeable-Phenotype (%)” value (U2OS; [6]) was 100% and 80%, the “Population Mitochondria Different-Phenotype (%)” value (U2OS; [6]) was 66% and 72% and the “Population Mitotic Cells (%)” value (U2OS; [6]) was 5% and 9%. The “Population Normal (%)” value (U2OS; [6]) was 97% and 98%, the “Population Pyknosed Nuclei (%)” value (U2OS; [6]) was 44% and 62% and the “Population Tubulin-Different-Phenotype (%)” value (U2OS; [6]) was 100% and 97%. For the same molecule, the “Population Apoptotic (%)” value (HEK-293T; [1]) was 56% and 52%, the “Population Fragmented Nuclei (%)” value (HEK-293T; [1]) was 4% and 3% and the “Population Healthy Nuclei (%)” value (HEK-293T; [1]) was 76% and 80%. The “Population Hoechst High Intensity Objects (%)” value (HEK-293T; [1]) was 8% and 10%, the “Population Membrane Permeable-Phenotype (%)” value (HEK-293T; [1]) was 6% and 5% and the “Population Mitochondria Different-Phenotype (%)” value (HEK-293T; [1]) was 37% and 35%. The “Population Mitotic Cells (%)” value (HEK-293T; [1]) was 43% and 47%, the “Population Normal (%)” value (HEK-293T; [1]) was 91% and 89% and the “Population Pyknosed Nuclei (%)” value (HEK-293T; [1]) was 18% and 15%. The “Population Tubulin-Different-Phenotype (%)” value (HEK-293T; [1]) was 92% and 94%, the “Total Cell Count” value (HEK-293T; [1]) was 417 and 613 and the “Population Apoptotic (%)” value (HEK-293T; [2]) was 85% and 73%. For the same molecule, the “Population Fragmented Nuclei (%)” value (HEK-293T; [2]) was 0% and 7%, the “Population Healthy Nuclei (%)” value (HEK-293T; [2]) was 79% and 71% and the “Population Hoechst High Intensity Objects (%)” value (HEK-293T; [2]) was 11% and 13%. For the same molecule, the “Population Membrane Permeable-Phenotype (%)” value (HEK-293T; [2]) was 1%, the “Population Mitochondria Different-Phenotype (%)” value (HEK-293T; [2]) was 91% and 83% and the “Population Mitotic Cells (%)” value (HEK-293T; [2]) was 14% and 26%. For the same molecule, the “Population Normal (%)” value (HEK-293T; [2]) was 88% and 86%, the “Population Pyknosed Nuclei (%)” value (HEK-293T; [2]) was 19% and 21% and the “Population Tubulin-Different-Phenotype (%)” value (HEK-293T; [2]) was 81% and 95%. The “Total Cell Count” value (HEK-293T; [2]) was 238 and 269, the “Population Apoptotic (%)” value (HEK-293T; [3]) was 48% and 54% and the “Population Fragmented Nuclei (%)” value (HEK-293T; [3]) was 4% and 6%. The “Population Healthy Nuclei (%)” value (HEK-293T; [3]) was 85% and 82%, the “Population Hoechst High Intensity Objects (%)” value (HEK-293T; [3]) was 6% and 10% and the “Population Membrane Permeable-Phenotype (%)” value (HEK-293T; [3]) was 6%. For the same molecule, the “Population Mitochondria Different-Phenotype (%)” value (HEK-293T; [3]) was 29% and 19%, the “Population Mitotic Cells (%)” value (HEK-293T; [3]) was 51% and 45% and the “Population Normal (%)” value (HEK-293T; [3]) was 93% and 89%. The “Population Pyknosed Nuclei (%)” value (HEK-293T; [3]) was 9% and 11%, the “Population Tubulin-Different-Phenotype (%)” value (HEK-293T; [3]) was 88% and 86% and the “Total Cell Count” value (HEK-293T; [3]) was 566 and 806. For the same molecule, the “Population Apoptotic (%)” value (HEK-293T; [4]) was 82% and 80%, the “Population Fragmented Nuclei (%)” value (HEK-293T; [4]) was 4% and the “Population Healthy Nuclei (%)” value (HEK-293T; [4]) was 75% and 72%. For the same molecule, the “Population Hoechst High Intensity Objects (%)” value (HEK-293T; [4]) was 16% and 15% and the “Population Membrane Permeable-Phenotype (%)” value (HEK-293T; [4]) was 1% and 2%.
